Kir21 inh = blocks the mouse Kir2.1 inward-rectifier potassium channel; P35561; 310,000 tested, 0.85% active; B-score at 10 µM; HEK293-Kir2.1, FluxOR thallium flux fluorescence; stronger effect = lower value;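 active = fluorescence ratio B-score at or below minus 3 SD of library scores, with starting-brightness B-score within 2 SD, cut at about -4.2 in these data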;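 also: channel flux triggered by added potassium and thallium sulfate stimulus; B-score of peak minus minimum fluorescence over baseline after thallium stimulus; more negative B-score means stronger Kir2.1 block with less thallium influx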
DNA FID counter = displaces DNA intercalator in HCV helicase counter-screen. DNA fluorescent intercalator displacement, fluorescence. 290,000 tested, 0.17% active. inhibition, % at 7.9 µM; in the data active = inhibition above about 37%;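 also: 0% = vehicle and 100% = reference compound; higher means more ethidium bromide displaced from hairpin DNA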
TMEM16A inh = inhibitors of mouse TMEM16A calcium-activated chloride channel. HEK293 TMEM16A/YFP iodide influx fluorescence, ionomycin. normalized B-score (activity score, 25-100; higher = stronger inhibition) at 10 µM. Q8BHY3. 310,000 tested, 1.2% active. AID 588511;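 active = ratio plate-corrected score three or more library SD toward inhibition, starting fluorescence score within five deviations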;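 also: score derived from kinetic fluorescence span divided by baseline fluorescence per well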
SR-BI DiI inh = inhibitors of mouse SR-BI mediated HDL lipid uptake; ldlA[mSR-BI] CHO cells, DiI-HDL uptake fluorescence, 3 h; inhibition, % at 12.5 µM; 320,000 tested, 0.96% active; Q61009;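 active = mean replicate inhibition of at least 70% and a set share of replicates each scoring 70 or more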;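 also: 0% = median of neutral control wells and 100% = median of positive control wells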
Target sequence (Q61009 whole entry, looked up): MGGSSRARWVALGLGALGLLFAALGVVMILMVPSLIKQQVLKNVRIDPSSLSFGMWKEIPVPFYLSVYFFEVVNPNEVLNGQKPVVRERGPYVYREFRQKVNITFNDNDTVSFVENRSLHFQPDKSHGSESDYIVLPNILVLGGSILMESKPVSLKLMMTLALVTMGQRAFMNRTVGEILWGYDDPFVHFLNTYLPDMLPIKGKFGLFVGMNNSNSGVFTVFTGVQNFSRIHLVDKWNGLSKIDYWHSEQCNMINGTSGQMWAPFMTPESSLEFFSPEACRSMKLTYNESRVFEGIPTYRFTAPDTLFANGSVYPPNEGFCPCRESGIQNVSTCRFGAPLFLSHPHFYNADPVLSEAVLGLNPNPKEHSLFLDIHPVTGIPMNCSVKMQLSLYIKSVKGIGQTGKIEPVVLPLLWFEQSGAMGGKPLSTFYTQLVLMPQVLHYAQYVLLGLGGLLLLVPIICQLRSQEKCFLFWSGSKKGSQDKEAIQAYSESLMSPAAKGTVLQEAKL
SR-BI DiI-HDL act = enhances SR-BI lipid uptake from DiI-HDL | 320,000 tested, 0.096% active | activation, % at 12.5 µM | CHO ldlA[mSR-BI] cells, DiI-HDL uptake fluorescence, 3 h; 100 = double the neutral-control signal | AID 504775;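 active = mean replicate activation of at least 60% and every replicate at or above 60%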;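 also: 0% = median plate neutral-control signal and 100% = twice that signal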
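Material: SR-BI-overexpressing, LDLR-lacking CHO cells | Dosing: Single compound concentration, delivered by pin transfer | Probe or stimulus: Labelled HDL, 10 µg/mL | Signal: Bottom-read cell fluorescence after medium removal, ex 550/em 595 nm | Schedule: 3 h, 37 °C | Evaluation: HDL uptake via cellular fluorescence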
ANO1 activ = activators or potentiators of mouse TMEM16A chloride channel; AID 623877; HEK293 TMEM16A/YFP-H148Q/I152L, iodide quench fluorescence; stronger effect = lower value; B-score at 10 µM; Q8BHY3; 340,000 tested, 0.3% active;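 active = fluorescence-ratio B-score plate-corrected deviation score at least 3 library SD below zero, with starting fluorescence score within 5 deviations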;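 also: channel opened by trigger with iodide after compound preincubation; score built on the fluorescence ratio of max minus min over baseline; more negative score means more quench and so TMEM16A activation or potentiation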
The depositor's hits bear a star. An excerpt weighted towards active compounds, which were near 3% of everything screened.

`CC(C)(C(=O)c1cccnc1)c1cccnc1` gave Kir21 inh 0.25, TMEM16A inh inactive, SR-BI DiI inh -12.8, SR-BI DiI-HDL act 12.8 and ANO1 activ inactive.
Screening CC(=O)N1CCN(C(=O)CSc2cc(C)c(Br)cc2C)CC1 returned Kir21 inh -0.92, DNA FID counter -28.1, TMEM16A inh inactive, SR-BI DiI inh -2.9, SR-BI DiI-HDL act 2.9 and ANO1 activ inactive.
`CC(C)N(Cc1nccn1C)C(=O)c1cc(COc2ccc(F)cc2Cl)on1` gave Kir21 inh -0.44, DNA FID counter -7.5, TMEM16A inh inactive, SR-BI DiI inh 19.1, SR-BI DiI-HDL act -19.1 and ANO1 activ inactive.
Screening COc1ccc(C2c3ccc4ccccc4c3Oc3ncn(CCCN(C)C)c(=N)c32)cc1 (configuration not stated) returned Kir21 inh -7.2*, DNA FID counter 18.8, TMEM16A inh inactive, SR-BI DiI inh -18.7, SR-BI DiI-HDL act 18.7 and ANO1 activ inactive.
Screening c1ccc(-n2cc(CN3CCCC(CN4CCCC4)C3)c(-c3ccc4c(c3)OCO4)n2)cc1 (configuration not stated) returned Kir21 inh 0.22, DNA FID counter 40.5*, TMEM16A inh inactive, SR-BI DiI inh -6.1, SR-BI DiI-HDL act 6.1 and ANO1 activ inactive.
For CC1(C)CC(=O)C2=C(C1)OC(N)=C(C#N)C2c1ccccc1[N+](=O)[O-] (configuration not stated) the results were Kir21 inh -6.82, DNA FID counter -0.3, TMEM16A inh inactive, SR-BI DiI inh 10.9, SR-BI DiI-HDL act -10.9 and ANO1 activ -4.63*.
Screening CCOC(=O)N1CCN(S(=O)(=O)c2ccc3c(c2)CCN3C(=O)C2CCC2)CC1 returned Kir21 inh 0.66, DNA FID counter -4.0, TMEM16A inh inactive, SR-BI DiI inh -3.2, SR-BI DiI-HDL act 3.2 and ANO1 activ inactive.
Screening CCOC(=O)c1cc(CC)sc1NC(=O)c1ccc2c(c1)OCCO2 returned Kir21 inh 0.7, DNA FID counter -0.6, TMEM16A inh inactive, SR-BI DiI inh 71.1*, SR-BI DiI-HDL act -71.1 and ANO1 activ inactive.
CCNS(=O)(=O)c1ccc(NC(=S)N2CCc3ccccc32)cc1 was read as Kir21 inh -0.41, DNA FID counter -14.7, TMEM16A inh inactive, SR-BI DiI inh 11.2, SR-BI DiI-HDL act -11.2 and ANO1 activ inactive.
COc1ccc(N2CCN(C(=O)Cn3nnc(-c4ccccc4N)n3)CC2)cc1 was read as Kir21 inh 1.24, DNA FID counter -17.3, TMEM16A inh inactive, SR-BI DiI inh 82.6*, SR-BI DiI-HDL act -82.6 and ANO1 activ inactive.
For CCCCNS(=O)(=O)c1ccc2nc(SCC(=O)Nc3sccc3C#N)[nH]c2c1 the results were Kir21 inh -0.89, DNA FID counter -6.3, TMEM16A inh 100*, SR-BI DiI inh 1.0, SR-BI DiI-HDL act -1.0 and ANO1 activ inactive.
Screening CC(Oc1ccc(Cl)cc1Cl)c1nc(-c2ccc(NC(=O)c3ccncc3)cc2)no1 (configuration not stated) returned Kir21 inh 0.99, DNA FID counter -2.4, TMEM16A inh 25*, SR-BI DiI inh 13.2, SR-BI DiI-HDL act -13.2 and ANO1 activ inactive.
For Oc1ccc(Br)cc1-c1cc(-c2ccccc2)n[nH]1 the results were Kir21 inh -0.18, DNA FID counter 0.4, TMEM16A inh inactive, SR-BI DiI inh 48.3, SR-BI DiI-HDL act -48.3 and ANO1 activ inactive.
`O=C1CC(C(=O)NCc2ccccc2)N=C(N2CCCCC2)N1` (configuration not stated) gave Kir21 inh 1.55, DNA FID counter 0.7, TMEM16A inh inactive, SR-BI DiI inh -14.9, SR-BI DiI-HDL act 14.9 and ANO1 activ inactive.
Screening O=C(Oc1cccc(C(=S)N2CCCCC2)c1)c1ccccc1 returned Kir21 inh -0.37, DNA FID counter -19.9, TMEM16A inh inactive, SR-BI DiI inh 3.8, SR-BI DiI-HDL act -3.8 and ANO1 activ inactive.
Screening CCOC(=O)C1=C(C)Nc2ccccc2N/C1=N\S(=O)(=O)c1ccccc1 returned SR-BI DiI inh 5.7, SR-BI DiI-HDL act -5.7 and ANO1 activ inactive.
For O=C(CCCN1C(=O)/C(=C/c2cccs2)SC1=S)NNC(=O)c1ccccc1O the results were Kir21 inh -0.68, DNA FID counter 2.7, TMEM16A inh inactive, SR-BI DiI inh 103.7*, SR-BI DiI-HDL act -103.7 and ANO1 activ inactive.
CCc1nn(C(CC)C(=O)NCCCN2CC(C)CC(C)C2)c(=O)c2cc3oc(C)cc3n12 (configuration not stated) was read as Kir21 inh -1.95, DNA FID counter 12.1, TMEM16A inh inactive, SR-BI DiI inh 10.5, SR-BI DiI-HDL act -10.5 and ANO1 activ inactive.
O=C(CN1c2cccc3cccc(c23)S1(=O)=O)NCc1ccc(Cl)cc1 was read as SR-BI DiI inh -13.9, SR-BI DiI-HDL act 13.9 and ANO1 activ inactive.
Screening C=CCN(c1ccccc1)S(=O)(=O)c1ccc2c(c1)NC(=O)C(C)S2 (configuration not stated) returned Kir21 inh -3.29, DNA FID counter -24.8, TMEM16A inh inactive, SR-BI DiI inh -26.7, SR-BI DiI-HDL act 26.7 and ANO1 activ inactive.
Cc1cc(Nc2nc3ccccc3nc2Cl)n(-c2ccc([N+](=O)[O-])cc2)n1 was read as Kir21 inh -0.88, DNA FID counter 3.7, TMEM16A inh 100*, SR-BI DiI inh 79.2*, SR-BI DiI-HDL act -79.2 and ANO1 activ inactive.
Screening COc1cc(/C=C/C(=O)OCC(=O)NCC(=O)Nc2cccc(C)c2C)ccc1OC(F)F returned SR-BI DiI inh 22.4 and ANO1 activ inactive.
`Cc1ccccc1SCC(=O)Nc1cc(C(F)(F)F)ccc1N1CCOCC1` gave Kir21 inh -1.4, TMEM16A inh 100*, SR-BI DiI inh -5.8, SR-BI DiI-HDL act 5.8 and ANO1 activ inactive.
For Cc1ccccc1C(=O)NNC(=O)C12CC3CC(CC(C3)C1)C2 the results were Kir21 inh 0.41, DNA FID counter 7.8, TMEM16A inh inactive, SR-BI DiI inh 8.5, SR-BI DiI-HDL act -8.5 and ANO1 activ inactive.
For COc1ccc(C(CCNCc2ccccc2)c2ccc(F)cc2)cc1 (configuration not stated) the results were Kir21 inh -12.2*, DNA FID counter 24.3, TMEM16A inh inactive, SR-BI DiI inh 1.8, SR-BI DiI-HDL act -1.8 and ANO1 activ inactive.
`Cc1cc(C(=O)N/N=C/c2cc(Br)ccc2OC(=O)c2ccccc2Cl)n[nH]1` gave Kir21 inh -0.44, DNA FID counter -3.1, TMEM16A inh inactive, SR-BI DiI inh 86.7*, SR-BI DiI-HDL act -86.7 and ANO1 activ inactive.
Screening CCC(=O)Oc1ccc(C(CC)C(CC)c2ccc(OC(=O)CC)cc2)cc1 (configuration not stated) returned Kir21 inh -0.02, DNA FID counter -2.5, TMEM16A inh 100*, SR-BI DiI inh 7.4, SR-BI DiI-HDL act -7.4 and ANO1 activ inactive.
Screening CCn1c(N2CCN(S(=O)(=O)c3ccc(F)cc3)CC2)nc2ccccc21 returned Kir21 inh -0.03, DNA FID counter -4.5, TMEM16A inh inactive, SR-BI DiI inh -5.7, SR-BI DiI-HDL act 5.7 and ANO1 activ inactive.

Source: PubChem (several laboratories)
